Reference: ChEMBL document CHEMBL2062365, “Suppressive effects of coumarins from Mammea siamensis on inducible nitric oxide synthase expression in RAW264.7 cells” (Bioorg Med Chem, 2012)
The source made the active and inactive calls. The calls are words filed in the database; no cut-off is given here.

tested on: not listed separately; experiment: Cytotoxicity against mouse RAW264.7 cells assessed as cell viability at 30 uM after 18 hrs by MTT assay; type: cell-based; conditions: read-out: Activity
Method in brief: (§1)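 MTT viability assay. RAW264.7 cells seeded at 1.0 × 10^5 cells/well; after 6 h, nonadherent cells were washed off. Adherent cells were cultured with test compound for 18 h. MTT (5 mg/mL in PBS) was added for 2 h at 37 °C. Formazan was dissolved in isopropanol with 0.04 M HCl and OD read at 570 nm (reference 655 nm).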

| SMILES | viability at 18 h, 30 µM [%] |
| --- | --- |
| CC[C@H](O)c1cc(=O)oc2c(CC=C(C)C)c(O)c(C(=O)CC(C)C)c(O)c12 [KAYEASSAMIN G] | 83.7 |
| CCCC(=O)c1c(O)c(C/C=C(\C)CCC=C(C)C)c(O)c2c([C@@H](O)CC)cc(=O)oc12 [KAYEASSAMIN A] | 82.4 |
| O=C(/C=C/c1ccc(O)c(O)c1)OCCc1ccccc1 [CAFFEIC ACID PHENETHYL ESTER] | 15.6 |
| CCCC(=O)c1c(O)c(CC=C(C)C)c2oc(=O)cc(-c3ccccc3)c2c1O [MAMMEA A/AC] | 96.8 |
| CC[C@H](O)c1cc(=O)oc2c(C(=O)CC(C)C)c(O)c(C/C=C(\C)CCC=C(C)C)c(O)c12 [SURANGIN D] | 104 |

tested on: RAW264.7; experiment: Inhibition of SAPK/JNK phosphorylation in LPS-induced mouse RAW264.7 cells at 1 to 30 uM incubated for 10 mins prior to LPS-challenge measured after 30 mins by Western blot analysis; type: cell-based; conditions: not given
Method in brief: (§2)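 RAW264.7 cells (5.0 × 10^6/well) adhered for 6 h. Compound was added for 10 min, then LPS (final 10 µg/mL) for 30 min. BCA-normalized lysates, 25 µg/lane, were run on 10% SDS–PAGE and transferred to PVDF. Phospho-proteins (p-JNK, p-p38, p-STAT1 Ser727) were blocked in Blocking One-P, others (NF-κB p65) in Blocking One. Primary antibodies 1:1000 for 1 h at rt; detection by ECL.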

| SMILES | inhibition |
| --- | --- |
| CC[C@H](O)c1cc(=O)oc2c(CC=C(C)C)c(O)c(C(=O)CC(C)C)c(O)c12 [KAYEASSAMIN G] | inactive |

tested on: RAW264.7; experiment: Antiinflammatory activity in mouse RAW264.7 cells assessed as inhibition of LPS-induced NO production at 3 uM incubated for 10 mins prior to LPS-challenge measured after 18 hrs by Griess method relative to control; conditions: not given

| SMILES | inhibition at 3 µM [%] |
| --- | --- |
| CC[C@H](O)c1cc(=O)oc2c(CC=C(C)C)c(O)c(C(=O)CC(C)C)c(O)c12 [KAYEASSAMIN G] | 55.9 |
| CCCC(=O)c1c(O)c(C/C=C(\C)CCC=C(C)C)c(O)c2c([C@@H](O)CC)cc(=O)oc12 [KAYEASSAMIN A] | 15 |
| O=C(/C=C/c1ccc(O)c(O)c1)OCCc1ccccc1 [CAFFEIC ACID PHENETHYL ESTER] | 45.7 |
| CCCC(=O)c1c(O)c(CC=C(C)C)c2oc(=O)cc(-c3ccccc3)c2c1O [MAMMEA A/AC] | 14.2 |
| CC[C@H](O)c1cc(=O)oc2c(C(=O)CC(C)C)c(O)c(C/C=C(\C)CCC=C(C)C)c(O)c12 [SURANGIN D] | 41.1 |

tested on: RAW264.7; experiment: Antiinflammatory activity in mouse RAW264.7 cells assessed as inhibition of LPS-induced NO production at 30 uM incubated for 10 mins prior to LPS-challenge measured after 18 hrs by Griess method relative to control; type: functional; conditions: not given
Method in brief: (§3)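 RAW264.7 cells (DMEM, 10% FBS, 37 °C, 5% CO2) seeded at 2.5 × 10^5 cells/well. After 6 h, nonadherent cells were washed off. Adherent cells were exposed to test compound for 10 min, then to LPS (E. coli 055:B5, final 10 µg/mL) for 18 h. Supernatant nitrite was measured by Griess reaction. Inhibition % = (A−B)/(A−C)×100, with C as the no-LPS control. IC50 was read graphically; N = 4, mean ± SEM. CAPE was the reference.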

| SMILES | inhibition at 30 µM [%] |
| --- | --- |
| CC[C@H](O)c1cc(=O)oc2c(CC=C(C)C)c(O)c(C(=O)CC(C)C)c(O)c12 [KAYEASSAMIN G] | 72.3 |
| CCCC(=O)c1c(O)c(C/C=C(\C)CCC=C(C)C)c(O)c2c([C@@H](O)CC)cc(=O)oc12 [KAYEASSAMIN A] | 56.6 |
| O=C(/C=C/c1ccc(O)c(O)c1)OCCc1ccccc1 [CAFFEIC ACID PHENETHYL ESTER] | 100 |
| CCCC(=O)c1c(O)c(CC=C(C)C)c2oc(=O)cc(-c3ccccc3)c2c1O [MAMMEA A/AC] | 67.6 |
| CC[C@H](O)c1cc(=O)oc2c(C(=O)CC(C)C)c(O)c(C/C=C(\C)CCC=C(C)C)c(O)c12 [SURANGIN D] | 74 |

target: MAP kinase p38 (Mus musculus) (UniProt P47811+O08911+Q9WUI1+Q9Z1B7); experiment: Inhibition of p38 phosphorylation in LPS-induced mouse RAW264.7 cells at 1 to 30 uM incubated for 10 mins prior to LPS-challenge measured after 30 mins by Western blot analysis; type: cell-based; conditions: not given; method in brief: as §2

| inhibition | SMILES |
| --- | --- |
| inactive | CC[C@H](O)c1cc(=O)oc2c(CC=C(C)C)c(O)c(C(=O)CC(C)C)c(O)c12 [KAYEASSAMIN G] |

target: T1, Signal transducer and activator of transcription 1 (Mus musculus) (UniProt P42225); experiment: Inhibition of STAT1 phosphorylation in LPS-induced mouse RAW264.7 cells incubated for 10 mins prior to LPS-challenge measured after 30 mins by Western blot analysis; type: cell-based; conditions: not given; method in brief: as §2
T1 sequence (whole entry): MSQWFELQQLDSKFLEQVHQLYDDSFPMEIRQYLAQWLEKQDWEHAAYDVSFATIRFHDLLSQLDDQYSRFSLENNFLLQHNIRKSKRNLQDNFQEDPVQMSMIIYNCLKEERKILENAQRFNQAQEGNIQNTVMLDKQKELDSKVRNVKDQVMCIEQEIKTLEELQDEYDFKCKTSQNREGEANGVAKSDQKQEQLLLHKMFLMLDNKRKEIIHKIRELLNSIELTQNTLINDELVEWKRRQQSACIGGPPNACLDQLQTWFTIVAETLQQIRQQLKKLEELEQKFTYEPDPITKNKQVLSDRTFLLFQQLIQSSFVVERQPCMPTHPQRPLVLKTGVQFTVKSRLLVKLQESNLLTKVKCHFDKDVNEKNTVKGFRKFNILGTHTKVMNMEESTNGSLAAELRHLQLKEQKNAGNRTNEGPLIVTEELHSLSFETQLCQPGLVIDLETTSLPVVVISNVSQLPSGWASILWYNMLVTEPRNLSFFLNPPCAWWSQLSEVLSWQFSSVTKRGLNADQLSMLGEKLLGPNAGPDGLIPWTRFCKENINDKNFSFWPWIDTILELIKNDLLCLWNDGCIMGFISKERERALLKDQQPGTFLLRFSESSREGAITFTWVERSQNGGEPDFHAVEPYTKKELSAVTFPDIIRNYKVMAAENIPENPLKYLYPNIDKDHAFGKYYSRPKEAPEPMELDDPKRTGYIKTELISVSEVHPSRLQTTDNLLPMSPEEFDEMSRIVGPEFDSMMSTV

| inhibition | SMILES |
| --- | --- |
| Dose-dependent effect | CC[C@H](O)c1cc(=O)oc2c(CC=C(C)C)c(O)c(C(=O)CC(C)C)c(O)c12 [KAYEASSAMIN G] |

tested on: RAW264.7; experiment: Antiinflammatory activity in mouse RAW264.7 cells assessed as inhibition of LPS-induced NO production at 1 uM incubated for 10 mins prior to LPS-challenge measured after 18 hrs by Griess method relative to control; type: functional; conditions: not given; method in brief: as §3

| SMILES | inhibition at 1 µM [%] |
| --- | --- |
| CC[C@H](O)c1cc(=O)oc2c(CC=C(C)C)c(O)c(C(=O)CC(C)C)c(O)c12 [KAYEASSAMIN G] | 51 |
| CCCC(=O)c1c(O)c(C/C=C(\C)CCC=C(C)C)c(O)c2c([C@@H](O)CC)cc(=O)oc12 [KAYEASSAMIN A] | 5 |
| O=C(/C=C/c1ccc(O)c(O)c1)OCCc1ccccc1 [CAFFEIC ACID PHENETHYL ESTER] | 5.4 |
| CCCC(=O)c1c(O)c(CC=C(C)C)c2oc(=O)cc(-c3ccccc3)c2c1O [MAMMEA A/AC] | 0.6 |
| CC[C@H](O)c1cc(=O)oc2c(C(=O)CC(C)C)c(O)c(C/C=C(\C)CCC=C(C)C)c(O)c12 [SURANGIN D] | 22.7 |

tested on: RAW264.7; experiment: Antiinflammatory activity in mouse RAW264.7 cells assessed as inhibition of LPS-induced NO production at 10 uM incubated for 10 mins prior to LPS-challenge measured after 18 hrs by Griess method relative to control; type: functional; conditions: not given; method in brief: as §3

| SMILES | inhibition at 10 µM [%] |
| --- | --- |
| CC[C@H](O)c1cc(=O)oc2c(CC=C(C)C)c(O)c(C(=O)CC(C)C)c(O)c12 [KAYEASSAMIN G] | 81.5 |
| CCCC(=O)c1c(O)c(C/C=C(\C)CCC=C(C)C)c(O)c2c([C@@H](O)CC)cc(=O)oc12 [KAYEASSAMIN A] | 29.7 |
| O=C(/C=C/c1ccc(O)c(O)c1)OCCc1ccccc1 [CAFFEIC ACID PHENETHYL ESTER] | 98.4 |
| CCCC(=O)c1c(O)c(CC=C(C)C)c2oc(=O)cc(-c3ccccc3)c2c1O [MAMMEA A/AC] | 46.9 |
| CC[C@H](O)c1cc(=O)oc2c(C(=O)CC(C)C)c(O)c(C/C=C(\C)CCC=C(C)C)c(O)c12 [SURANGIN D] | 55.4 |

tested on: RAW264.7; experiment: Antiinflammatory activity in mouse RAW264.7 cells assessed as inhibition of LPS-induced iNOS expression at 1 to 30 uM incubated for 10 mins prior to LPS-challenge measured after 12 hrs by Western blot analysis; type: functional, cell-based; conditions: not given
Method in brief: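 RAW264.7 cells (5.0 × 10^6/well, 6-well) adhered for 6 h. Compound was added for 10 min, then LPS (final 10 µg/mL) for 12 h. Lysates were sonicated and normalized by BCA. 50 µg protein/lane was run on 10% SDS–PAGE and transferred to PVDF. Blots were probed for iNOS and β-actin (primary 1:1000, HRP secondary 1:5000) and detected by ECL.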

| SMILES | inhibition |
| --- | --- |
| CC[C@H](O)c1cc(=O)oc2c(CC=C(C)C)c(O)c(C(=O)CC(C)C)c(O)c12 [KAYEASSAMIN G] | Active |

tested on: not listed separately; experiment: Cytotoxicity against mouse RAW264.7 cells assessed as cell viability at 10 uM after 18 hrs by MTT assay; type: cell-based; conditions: read-out: Activity; method in brief: as §1

| SMILES | viability at 18 h, 10 µM [%] |
| --- | --- |
| O=C(/C=C/c1ccc(O)c(O)c1)OCCc1ccccc1 [CAFFEIC ACID PHENETHYL ESTER] | 76.4 |

tested on: RAW264.7; experiment: Antiinflammatory activity in mouse RAW264.7 cells assessed as inhibition of LPS-induced NO production incubated for 10 mins prior to LPS-challenge measured after 18 hrs by Griess method; type: functional, cell-based; conditions: not given; method in brief: as §3

| IC50 [µM] | SMILES |
| --- | --- |
| 0.8 | CC[C@H](O)c1cc(=O)oc2c(CC=C(C)C)c(O)c(C(=O)CC(C)C)c(O)c12 [KAYEASSAMIN G] |
| 26.6 | CCCC(=O)c1c(O)c(C/C=C(\C)CCC=C(C)C)c(O)c2c([C@@H](O)CC)cc(=O)oc12 [KAYEASSAMIN A] |
| 3.8 | O=C(/C=C/c1ccc(O)c(O)c1)OCCc1ccccc1 [CAFFEIC ACID PHENETHYL ESTER] |
| 13 | CCCC(=O)c1c(O)c(CC=C(C)C)c2oc(=O)cc(-c3ccccc3)c2c1O [MAMMEA A/AC] |
| 6.2 | CC[C@H](O)c1cc(=O)oc2c(C(=O)CC(C)C)c(O)c(C/C=C(\C)CCC=C(C)C)c(O)c12 [SURANGIN D] |
